Assay results: ChEMBL document CHEMBL1148336, “3-Aminopyrazole inhibitors of CDK2/cyclin A as antitumor agents. 1. Lead finding” (J Med Chem, 2004)
Converted amounts (≈) assume the structure as drawn.

What was measured:
[1] = target: Cyclin-dependent kinase 4/cyclin D1 (Homo sapiens, UniProt P11802)
[2] = target: Casein kinase II (Homo sapiens, UniProt P19784+P67870+P68400); assay: Inhibition of Casein kinase 2; format: protein-complex assay
Procedure, shortened: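 33P-γ-ATP/ATP at 2Km, substrate 5Km, 1% DMSO, 3-fold dilutions from 10 μM, 30–90 min at room temperature. Phosphorylated substrate counted by SPA. Four-parameter logistic IC50, mean of at least two experiments.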

[3] = target: RAC-alpha serine/threonine-protein kinase (Homo sapiens, UniProt P31749); assay: Inhibition of Protein kinase B (Akt-1)
Procedure, shortened: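 Recombinant AKT-1 (insect cells), 5 nM, with AKTtide in 10 mM Tris-HCl pH 7.4, 10 mM MgCl2, 7.4 mM DTT. ATP/33P-γ-ATP at 2Km, substrate at 5Km, 1% DMSO. 3-fold dilutions from 10 μM, 30–90 min at room temperature. Dowex resin separation, supernatant radioactivity counted.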

[4] = target: Hepatocyte growth factor receptor (Homo sapiens, UniProt P08581); assay: Inhibition of MET kinase activity
Procedure, shortened: (§1)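 Radiometric kinase assay. Enzyme (0.7–100 nM) and substrate (5Km) incubated with ATP/33P-γ-ATP (2Km) and compound serially diluted 3-fold from 10 to 0.0015 μM, 1% DMSO, 30–90 min at room temperature. Product separated by SPA, Dowex or phosphocellulose filter, then counted.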

[5] = target: Glycogen synthase kinase-3 beta (Homo sapiens, UniProt P49841); assay: Inhibition of Glycogen synthase kinase-3 beta
Procedure, shortened: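 GSK-3β at 20 nM (in-house, insect cells), MBP substrate, 50 mM Hepes pH 7.5, 3 mM MgCl2, 3 mM MnCl2, 1 mM DTT, 3 μM NaVO3. ATP/33P-γ-ATP 2Km, substrate 5Km, 1% DMSO. 3-fold dilutions from 10 μM, 30–90 min at room temperature. SPA.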

[6] = target: Tyrosine-protein kinase ZAP-70 (Homo sapiens, UniProt P43403); assay: Inhibition of Zeta-chain (TCR) associated protein kinase 70 kDa (ZAP70)
Procedure, shortened: as §1

[7] = target: Mitogen-activated protein kinase 1 (Homo sapiens, UniProt P28482); assay: Inhibition of Mitogen-activated protein kinase 1 activity
Procedure, shortened: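 ERK-2 at 3 nM (insect-cell recombinant) with MBP in Tris-HCl pH 7.4 10 mM, MgCl2 10 mM, DTT 7.4 mM. ATP/33P-γ-ATP 2Km, substrate 5Km, 1% DMSO, 10 to 0.0015 μM compound, 30–90 min at room temperature. Dowex resin (formate, pH 3) removed free ATP; supernatant counted.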

[8] = target: Serine/threonine-protein kinase PLK1 (Homo sapiens, UniProt P53350); assay: Inhibition of PLK1 kinase
Procedure, shortened: as §1

[9] = target: Inhibitor of nuclear factor kappa-B kinase subunit beta (Homo sapiens, UniProt O14920); assay: Inhibition of I-kappa-B-kinase beta activity
Procedure, shortened: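 ATP/33P-γ-ATP 2Km, substrate 5Km, 1% DMSO, 10–0.0015 μM compound, 30–90 min at room temperature. SPA detection.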

[10] = system: Rattus norvegicus; assay: Maximal concentration in male Sprague-Dawley rats after 5 mg/kg intravenous dose; format: ADME, organism-based; set-up: dose 5 mg/kg, route intravenous; conditions: in vivo
Procedure, shortened: (§2)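 Male Sprague Dawley rats (~270), fasted overnight, received a single iv or oral dose in PEG400, 4% Tween 80/dextrose (60:40), three rats per route. Jugular/catheter blood was drawn predose and at 5, 15 and 30 min and 1, 2, 4, 6 and 24 h, and plasma was analysed by LC/MS/MS. Analysis was noncompartmental: Cmax/Tmax observed, AUC by linear trapezoidal rule, and F from dose-normalized oral/iv AUC.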

[11] = system: Rattus norvegicus; assay: Maximal concentration in male Sprague-Dawley rats after 10 mg/kg oral dose; format: ADME, organism-based; set-up: dose 10 mg/kg, route oral; conditions: in vivo
Procedure, shortened: as §2

[12] = target: Aurora kinase A (Homo sapiens) (UniProt O14965); assay: Inhibition of Aurora kinase A
[13] = target: Vascular endothelial growth factor receptor 3 (Homo sapiens, UniProt P35916); assay: Inhibition of Vascular endothelial growth factor receptor 3
Procedure, shortened: as §1

[14] = target: Cyclin-dependent kinase 5/CDK5 activator 1 (Homo sapiens, UniProt Q00535); assay: Inhibition of Cyclin-dependent kinase 5-p35nck5a; format: protein-complex assay
Procedure, shortened: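 Recombinant CDK5/p25 expressed in insect cells, used at 4 nM with histone H1 substrate (5Km) and ATP/33P-γ-ATP (2Km). Run in Tris-HCl pH 7.4 buffer with MgCl2 and DTT, 1% DMSO, for 30–90 min at room temperature. 3-fold dilutions from 10 to 0.0015 μM. Product captured on streptavidin SPA beads and counted.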

[15] = In vivo retention time was evaluated for the compound after i.v. administration at a dose of 5 mg/kg was measured in rats; format: ADME, organism-based; set-up: dose 5 mg/kg, route intravenous; conditions: rat, iv
Procedure, shortened: as §2

[16] = system: Rattus norvegicus; assay: In vivo area under curve was determined for the compound after oral (po) administration at a dose of 10 mg/kg in rats; format: ADME, organism-based; set-up: dose 10 mg/kg, route oral
Procedure, shortened: as §2

[17] = Solubility of compound was determined in buffer at a pH of 7; format: physicochemical; conditions: pH 7
Procedure, shortened: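 Nonequilibrium turbidimetric solubility. 10 mM DMSO stock was diluted into pH 7 buffer (2.5% DMSO), and turbidity was read at 50 and 250 μM. Solubility is the average of the highest clear and lowest turbid concentrations.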

[18] = species on record: Rattus norvegicus; assay: Metabolic rate for compound was observed in rat hepatocytes; format: ADME, Liver, Hepatocyte
Procedure, shortened: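 Compound at 1 μM was incubated with 10^6 rat hepatocytes in 1 mL Leibovitz's medium at 37 °C with shaking. Samples were taken at 0.5–90 min and quenched in ice-cold acetonitrile. Parent was quantified by LC/MS/MS, with hepatocyte-free controls and reference clearance drugs.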

[19] = system: Rattus norvegicus; assay: In vivo half-life period for compound after oral (po) administration at a dose of 10 mg/kg was measured in rats; format: ADME, organism-based; set-up: dose 10 mg/kg, route oral
Procedure, shortened: as §2

[20] = system: Rattus norvegicus; assay: In vivo area under curve was determined for the compound after i.v. administration at a dose of 5 mg/kg in rats; format: ADME, organism-based; set-up: dose 5 mg/kg, route intravenous; conditions: iv
Procedure, shortened: as §2

[21] = target: Vascular endothelial growth factor receptor 2 (Homo sapiens, UniProt P35968); assay: Inhibition of VEGFR-2 kinase activity
Procedure, shortened: as §1

[22] = system: Rattus norvegicus; assay: In vivo half-life period for compound after i.v. administration at a dose of 5 mg/kg was measured in rats; format: ADME, organism-based; set-up: dose 5 mg/kg, route intravenous; conditions: iv
Procedure, shortened: as §2

[23] = target: 3-phosphoinositide-dependent protein kinase 1 (Homo sapiens, UniProt O15530); assay: Inhibition of PDK1 kinase activity
Procedure, shortened: as §1

[24] = target: Mitogen-activated protein kinase 14 (Homo sapiens, UniProt Q16539); assay: Inhibition of Mitogen-activated protein kinase p38 alpha
Procedure, shortened: as §1

[25] = Steady-state volume of distribution was evaluated for the compound after i.v. administration at a dose of 5 mg/kg was measured in rats; format: ADME, organism-based; set-up: dose 5 mg/kg, route intravenous; conditions: rat, in vivo, iv, read-out: Vss
Procedure, shortened: as §2

[26] = target: Mast/stem cell growth factor receptor Kit (Homo sapiens, UniProt P10721); assay: Inhibition of KIT kinase activity
Procedure, shortened: as §1

Sequence of Casein kinase II (P67870 whole entry): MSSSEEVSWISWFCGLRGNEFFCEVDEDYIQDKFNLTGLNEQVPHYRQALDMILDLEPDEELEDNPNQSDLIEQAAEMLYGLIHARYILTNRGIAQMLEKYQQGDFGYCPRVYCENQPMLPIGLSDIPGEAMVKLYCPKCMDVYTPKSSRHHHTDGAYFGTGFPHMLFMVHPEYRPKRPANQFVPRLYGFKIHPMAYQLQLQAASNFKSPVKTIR
Sequence of Casein kinase II (P68400 whole entry): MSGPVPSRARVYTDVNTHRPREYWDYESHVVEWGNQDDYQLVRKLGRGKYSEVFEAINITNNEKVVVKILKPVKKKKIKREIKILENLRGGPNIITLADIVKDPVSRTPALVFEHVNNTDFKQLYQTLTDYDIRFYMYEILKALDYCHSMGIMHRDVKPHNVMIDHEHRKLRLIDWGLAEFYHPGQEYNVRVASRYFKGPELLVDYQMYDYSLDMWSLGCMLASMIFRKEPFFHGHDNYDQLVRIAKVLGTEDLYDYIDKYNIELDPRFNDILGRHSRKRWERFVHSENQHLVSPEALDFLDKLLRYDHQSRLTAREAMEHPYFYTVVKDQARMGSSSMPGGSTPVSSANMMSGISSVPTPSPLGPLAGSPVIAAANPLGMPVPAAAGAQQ
Sequence of Casein kinase II (P19784 whole entry): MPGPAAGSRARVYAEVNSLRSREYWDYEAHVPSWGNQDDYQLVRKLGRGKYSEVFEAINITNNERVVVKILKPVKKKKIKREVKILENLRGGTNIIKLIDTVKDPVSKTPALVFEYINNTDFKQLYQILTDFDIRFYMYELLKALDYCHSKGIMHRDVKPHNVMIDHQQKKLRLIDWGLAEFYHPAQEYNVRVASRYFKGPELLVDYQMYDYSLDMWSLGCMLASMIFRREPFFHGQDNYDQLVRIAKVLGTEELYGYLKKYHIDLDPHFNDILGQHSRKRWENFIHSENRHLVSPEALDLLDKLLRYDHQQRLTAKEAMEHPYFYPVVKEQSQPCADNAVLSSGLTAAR
Sequence of Hepatocyte growth factor receptor (P08581 whole entry): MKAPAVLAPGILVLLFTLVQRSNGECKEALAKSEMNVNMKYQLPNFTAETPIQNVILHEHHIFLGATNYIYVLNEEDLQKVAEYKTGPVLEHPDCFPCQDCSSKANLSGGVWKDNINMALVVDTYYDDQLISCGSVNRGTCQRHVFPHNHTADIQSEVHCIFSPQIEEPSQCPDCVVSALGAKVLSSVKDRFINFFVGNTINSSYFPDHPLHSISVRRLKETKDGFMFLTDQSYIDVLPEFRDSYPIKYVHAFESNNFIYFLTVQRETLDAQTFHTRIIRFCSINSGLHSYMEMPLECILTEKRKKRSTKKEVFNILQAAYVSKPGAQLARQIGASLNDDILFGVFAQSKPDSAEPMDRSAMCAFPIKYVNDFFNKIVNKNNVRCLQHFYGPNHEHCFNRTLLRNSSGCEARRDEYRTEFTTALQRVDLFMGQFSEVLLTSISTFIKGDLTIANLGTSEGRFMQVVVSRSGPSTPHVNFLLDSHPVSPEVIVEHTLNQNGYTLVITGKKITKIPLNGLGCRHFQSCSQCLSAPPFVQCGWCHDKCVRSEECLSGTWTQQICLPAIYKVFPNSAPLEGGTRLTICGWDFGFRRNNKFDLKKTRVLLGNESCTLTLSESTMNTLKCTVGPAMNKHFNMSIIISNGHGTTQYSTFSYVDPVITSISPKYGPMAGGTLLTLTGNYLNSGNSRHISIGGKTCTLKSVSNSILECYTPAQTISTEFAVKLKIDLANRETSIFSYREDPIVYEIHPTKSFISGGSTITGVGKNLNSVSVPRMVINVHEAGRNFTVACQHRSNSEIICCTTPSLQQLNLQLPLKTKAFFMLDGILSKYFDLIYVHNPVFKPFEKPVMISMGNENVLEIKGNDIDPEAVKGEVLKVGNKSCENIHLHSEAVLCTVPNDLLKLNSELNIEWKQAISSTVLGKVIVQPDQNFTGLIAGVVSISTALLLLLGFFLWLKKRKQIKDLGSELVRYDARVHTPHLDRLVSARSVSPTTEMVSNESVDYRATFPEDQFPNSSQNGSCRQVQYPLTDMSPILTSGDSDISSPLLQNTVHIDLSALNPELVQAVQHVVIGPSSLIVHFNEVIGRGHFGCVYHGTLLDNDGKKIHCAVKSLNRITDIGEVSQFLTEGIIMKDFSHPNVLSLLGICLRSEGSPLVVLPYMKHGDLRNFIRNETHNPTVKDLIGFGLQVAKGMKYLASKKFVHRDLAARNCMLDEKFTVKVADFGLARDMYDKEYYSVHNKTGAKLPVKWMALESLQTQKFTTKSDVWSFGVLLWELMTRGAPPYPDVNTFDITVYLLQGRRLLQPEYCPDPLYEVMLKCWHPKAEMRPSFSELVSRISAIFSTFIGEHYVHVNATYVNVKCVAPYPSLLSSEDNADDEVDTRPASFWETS
Sequence of Inhibitor of nuclear factor kappa-B kinase subunit beta (O14920 whole entry): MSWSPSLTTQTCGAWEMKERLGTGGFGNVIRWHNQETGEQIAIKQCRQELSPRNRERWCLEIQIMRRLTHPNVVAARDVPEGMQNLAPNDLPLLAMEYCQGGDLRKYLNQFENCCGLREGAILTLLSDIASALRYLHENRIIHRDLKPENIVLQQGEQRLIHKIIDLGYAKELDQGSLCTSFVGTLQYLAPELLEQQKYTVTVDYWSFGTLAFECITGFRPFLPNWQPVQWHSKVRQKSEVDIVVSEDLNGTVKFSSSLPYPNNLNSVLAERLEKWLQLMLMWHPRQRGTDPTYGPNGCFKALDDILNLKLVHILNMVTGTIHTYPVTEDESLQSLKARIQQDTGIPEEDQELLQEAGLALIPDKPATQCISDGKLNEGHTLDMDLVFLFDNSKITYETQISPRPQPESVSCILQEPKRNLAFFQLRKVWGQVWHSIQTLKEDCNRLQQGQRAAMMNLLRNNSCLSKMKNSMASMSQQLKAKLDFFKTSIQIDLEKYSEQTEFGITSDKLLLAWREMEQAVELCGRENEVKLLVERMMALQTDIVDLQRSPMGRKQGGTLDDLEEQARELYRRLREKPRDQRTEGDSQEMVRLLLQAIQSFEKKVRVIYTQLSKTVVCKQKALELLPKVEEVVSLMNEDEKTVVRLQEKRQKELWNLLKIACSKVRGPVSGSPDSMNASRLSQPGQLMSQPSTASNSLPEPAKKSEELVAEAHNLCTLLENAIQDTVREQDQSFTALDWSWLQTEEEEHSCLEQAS
Sequence of Vascular endothelial growth factor receptor 3 (P35916 whole entry): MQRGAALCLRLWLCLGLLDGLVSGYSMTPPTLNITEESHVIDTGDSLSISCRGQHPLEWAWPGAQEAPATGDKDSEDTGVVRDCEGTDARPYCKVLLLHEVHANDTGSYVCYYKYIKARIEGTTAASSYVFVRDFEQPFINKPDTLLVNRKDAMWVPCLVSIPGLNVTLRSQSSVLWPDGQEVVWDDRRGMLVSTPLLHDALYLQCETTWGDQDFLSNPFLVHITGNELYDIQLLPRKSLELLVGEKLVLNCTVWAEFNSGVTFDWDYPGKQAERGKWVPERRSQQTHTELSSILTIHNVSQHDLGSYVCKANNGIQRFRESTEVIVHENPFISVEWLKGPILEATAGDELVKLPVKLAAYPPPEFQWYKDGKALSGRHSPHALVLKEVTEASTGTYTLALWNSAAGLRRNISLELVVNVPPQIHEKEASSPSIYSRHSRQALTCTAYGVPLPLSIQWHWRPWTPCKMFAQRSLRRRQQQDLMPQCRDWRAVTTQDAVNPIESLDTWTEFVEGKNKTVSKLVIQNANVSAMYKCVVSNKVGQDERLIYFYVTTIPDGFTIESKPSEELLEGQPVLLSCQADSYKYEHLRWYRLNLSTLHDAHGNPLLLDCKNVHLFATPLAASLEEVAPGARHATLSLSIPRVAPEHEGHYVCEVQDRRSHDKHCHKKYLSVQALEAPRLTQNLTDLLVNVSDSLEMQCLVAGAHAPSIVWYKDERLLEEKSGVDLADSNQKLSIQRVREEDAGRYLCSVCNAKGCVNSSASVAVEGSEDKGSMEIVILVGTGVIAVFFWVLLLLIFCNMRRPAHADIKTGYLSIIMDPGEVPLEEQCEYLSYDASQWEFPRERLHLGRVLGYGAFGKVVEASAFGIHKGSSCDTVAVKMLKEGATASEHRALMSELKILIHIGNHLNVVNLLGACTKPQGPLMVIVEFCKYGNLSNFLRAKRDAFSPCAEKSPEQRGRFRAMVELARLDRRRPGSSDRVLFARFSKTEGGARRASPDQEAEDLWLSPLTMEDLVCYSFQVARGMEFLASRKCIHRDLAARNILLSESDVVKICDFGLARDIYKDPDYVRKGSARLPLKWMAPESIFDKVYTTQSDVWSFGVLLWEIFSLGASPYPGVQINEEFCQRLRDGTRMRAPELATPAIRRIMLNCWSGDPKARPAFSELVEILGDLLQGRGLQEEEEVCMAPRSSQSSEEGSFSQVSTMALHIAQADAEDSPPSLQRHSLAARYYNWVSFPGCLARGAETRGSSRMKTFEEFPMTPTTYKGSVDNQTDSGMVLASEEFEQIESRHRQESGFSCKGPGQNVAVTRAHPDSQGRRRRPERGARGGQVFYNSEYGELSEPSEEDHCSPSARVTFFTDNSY
Sequence of Aurora kinase A (Homo sapiens) (O14965 whole entry, looked up): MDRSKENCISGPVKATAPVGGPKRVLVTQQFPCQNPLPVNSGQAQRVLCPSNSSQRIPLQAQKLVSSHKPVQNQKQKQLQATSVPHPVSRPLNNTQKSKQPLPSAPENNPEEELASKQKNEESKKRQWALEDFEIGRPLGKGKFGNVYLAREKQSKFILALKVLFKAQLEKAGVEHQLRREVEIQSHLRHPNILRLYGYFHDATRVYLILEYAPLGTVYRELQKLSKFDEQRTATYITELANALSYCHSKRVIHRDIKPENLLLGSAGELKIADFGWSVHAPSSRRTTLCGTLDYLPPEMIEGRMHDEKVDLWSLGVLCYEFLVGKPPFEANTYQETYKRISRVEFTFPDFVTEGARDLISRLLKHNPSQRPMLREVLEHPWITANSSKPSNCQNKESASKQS

Compound: O=C(Cc1ccc2ccccc2c1)Nc1cc(C2CC2)n[nH]1
- IC50 [1]: > 10 µM
- IC50 [2]: > 10 µM
- IC50 [3]: > 10 µM
- IC50 [4]: > 10 µM
- IC50 [5]: 1.91 µM
- IC50 [6]: > 10 µM
- IC50 [7]: 4.6 µM
- IC50 [8]: > 10 µM
- IC50 [9]: > 10 µM
- Cmax [10]: 19.4 µM
- Cmax [11]: 9.63 µM
- IC50 [12]: > 10 µM
- IC50 [13]: > 10 µM
- IC50 [14]: 0.114 µM
- MRT [15]: 1.31 h
- AUC total [16]: 38.18 µM·h
- solubility [17]: 22 µM (≈ 6.41 µg/mL)
- Metabolic rate [18]: 27.8 mL/min/kg
- T1/2 [19]: 2.38 h
- AUC total [20]: 21.24 µM·h
- IC50 [21]: > 10 µM
- T1/2 [22]: 1 h
- IC50 [23]: > 10 µM
- IC50 [24]: > 10 µM
- Vd [25]: 1.06 L/kg
- IC50 [26]: > 10 µM
